Calls of active or inactive are those of the source. No cut-off for these calls is given here.
Key:
[1] = target: T1, Toll-like receptor 7 (Homo sapiens) (UniProt Q9NYK1); experiment: Activation of human TLR7 expressed in HEK293XL assessed as fold induction of NF-kappaB activity at 50 ug/ml after 18 hrs by reporter gene assay relative to control
T1 sequence (whole entry): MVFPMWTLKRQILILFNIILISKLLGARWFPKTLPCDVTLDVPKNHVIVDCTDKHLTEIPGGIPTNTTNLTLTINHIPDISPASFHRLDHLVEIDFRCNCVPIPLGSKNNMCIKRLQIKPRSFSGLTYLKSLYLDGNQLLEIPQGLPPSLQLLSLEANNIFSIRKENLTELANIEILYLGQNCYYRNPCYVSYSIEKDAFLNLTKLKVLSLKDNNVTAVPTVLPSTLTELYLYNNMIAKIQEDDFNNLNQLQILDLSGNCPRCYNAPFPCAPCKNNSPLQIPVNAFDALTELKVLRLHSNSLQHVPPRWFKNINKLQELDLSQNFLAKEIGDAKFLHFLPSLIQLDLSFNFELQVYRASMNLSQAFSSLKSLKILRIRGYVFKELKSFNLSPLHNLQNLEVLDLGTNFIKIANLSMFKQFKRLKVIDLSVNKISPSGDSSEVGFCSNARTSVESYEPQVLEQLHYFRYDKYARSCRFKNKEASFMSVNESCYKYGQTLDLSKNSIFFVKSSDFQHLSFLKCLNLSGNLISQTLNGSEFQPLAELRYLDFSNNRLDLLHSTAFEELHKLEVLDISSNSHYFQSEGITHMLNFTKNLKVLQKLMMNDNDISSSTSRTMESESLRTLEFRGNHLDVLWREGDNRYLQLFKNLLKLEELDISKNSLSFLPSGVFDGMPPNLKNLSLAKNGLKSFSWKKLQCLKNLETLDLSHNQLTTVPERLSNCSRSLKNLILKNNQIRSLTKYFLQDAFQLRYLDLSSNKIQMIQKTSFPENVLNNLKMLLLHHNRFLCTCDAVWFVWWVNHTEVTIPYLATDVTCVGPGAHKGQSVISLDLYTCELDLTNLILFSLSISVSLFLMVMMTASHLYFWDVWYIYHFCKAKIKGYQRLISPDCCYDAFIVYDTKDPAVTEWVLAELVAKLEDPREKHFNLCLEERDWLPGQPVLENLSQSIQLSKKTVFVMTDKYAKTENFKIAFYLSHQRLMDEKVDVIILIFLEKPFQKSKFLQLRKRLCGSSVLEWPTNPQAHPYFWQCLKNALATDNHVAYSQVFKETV
In short: (§1)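 HEK293 cells stably expressing human TLR7 or TLR8, transiently transfected with SEAP reporter plasmid; medium replaced, SIMRA compounds added, 18 h incubation. Supernatant SEAP measured by QuantiBlue; expressed as fold increase in NF-κB activity over PBS control. Tabulated data at 50 μg/mL, representative of three independent experiments.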

[2] = target: T2, Toll-like receptor 8 (Homo sapiens) (UniProt Q9NR97); experiment: Activation of human TLR8 expressed in HEK293XL assessed as fold induction of NF-kappaB activity at 50 ug/ml after 18 hrs by reporter gene assay relative to control; in short: as §1
T2 sequence (whole entry): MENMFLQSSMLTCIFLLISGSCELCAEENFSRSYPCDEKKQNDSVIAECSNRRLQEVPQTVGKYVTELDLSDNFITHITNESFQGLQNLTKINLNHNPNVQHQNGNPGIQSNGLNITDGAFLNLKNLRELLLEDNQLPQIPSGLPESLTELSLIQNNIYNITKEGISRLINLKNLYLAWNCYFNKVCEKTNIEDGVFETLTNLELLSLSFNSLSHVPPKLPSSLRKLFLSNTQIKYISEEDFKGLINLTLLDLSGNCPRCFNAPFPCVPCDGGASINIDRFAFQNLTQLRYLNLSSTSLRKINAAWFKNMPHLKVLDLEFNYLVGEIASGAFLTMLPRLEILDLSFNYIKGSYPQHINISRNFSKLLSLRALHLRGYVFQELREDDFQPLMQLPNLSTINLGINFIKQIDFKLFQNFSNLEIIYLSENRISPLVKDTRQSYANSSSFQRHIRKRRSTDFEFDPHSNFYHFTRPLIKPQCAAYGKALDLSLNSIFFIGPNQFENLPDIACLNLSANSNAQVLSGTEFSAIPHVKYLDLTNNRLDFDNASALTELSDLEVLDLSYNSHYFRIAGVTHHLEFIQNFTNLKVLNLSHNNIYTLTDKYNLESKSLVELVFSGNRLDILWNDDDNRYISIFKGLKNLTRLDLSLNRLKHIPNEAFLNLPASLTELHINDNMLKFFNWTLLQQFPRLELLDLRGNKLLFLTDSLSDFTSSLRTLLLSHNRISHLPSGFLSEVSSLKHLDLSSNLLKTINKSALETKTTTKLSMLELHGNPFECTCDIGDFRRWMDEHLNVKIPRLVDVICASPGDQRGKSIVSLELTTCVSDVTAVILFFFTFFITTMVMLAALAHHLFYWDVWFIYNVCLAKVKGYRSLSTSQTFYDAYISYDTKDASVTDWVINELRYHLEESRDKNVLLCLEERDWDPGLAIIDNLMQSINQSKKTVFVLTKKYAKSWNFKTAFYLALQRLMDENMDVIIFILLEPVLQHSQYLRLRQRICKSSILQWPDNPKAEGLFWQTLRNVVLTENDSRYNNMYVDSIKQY

[3] = target: Toll-like receptor 3 (Homo sapiens) (UniProt O15455); experiment: Activation of human TLR3 expressed in HEK293 assessed as induction of NF-kappaB activity reporter gene assay; type: cell-based
Toll-like receptor 3 (Homo sapiens), sequence (O15455 whole entry): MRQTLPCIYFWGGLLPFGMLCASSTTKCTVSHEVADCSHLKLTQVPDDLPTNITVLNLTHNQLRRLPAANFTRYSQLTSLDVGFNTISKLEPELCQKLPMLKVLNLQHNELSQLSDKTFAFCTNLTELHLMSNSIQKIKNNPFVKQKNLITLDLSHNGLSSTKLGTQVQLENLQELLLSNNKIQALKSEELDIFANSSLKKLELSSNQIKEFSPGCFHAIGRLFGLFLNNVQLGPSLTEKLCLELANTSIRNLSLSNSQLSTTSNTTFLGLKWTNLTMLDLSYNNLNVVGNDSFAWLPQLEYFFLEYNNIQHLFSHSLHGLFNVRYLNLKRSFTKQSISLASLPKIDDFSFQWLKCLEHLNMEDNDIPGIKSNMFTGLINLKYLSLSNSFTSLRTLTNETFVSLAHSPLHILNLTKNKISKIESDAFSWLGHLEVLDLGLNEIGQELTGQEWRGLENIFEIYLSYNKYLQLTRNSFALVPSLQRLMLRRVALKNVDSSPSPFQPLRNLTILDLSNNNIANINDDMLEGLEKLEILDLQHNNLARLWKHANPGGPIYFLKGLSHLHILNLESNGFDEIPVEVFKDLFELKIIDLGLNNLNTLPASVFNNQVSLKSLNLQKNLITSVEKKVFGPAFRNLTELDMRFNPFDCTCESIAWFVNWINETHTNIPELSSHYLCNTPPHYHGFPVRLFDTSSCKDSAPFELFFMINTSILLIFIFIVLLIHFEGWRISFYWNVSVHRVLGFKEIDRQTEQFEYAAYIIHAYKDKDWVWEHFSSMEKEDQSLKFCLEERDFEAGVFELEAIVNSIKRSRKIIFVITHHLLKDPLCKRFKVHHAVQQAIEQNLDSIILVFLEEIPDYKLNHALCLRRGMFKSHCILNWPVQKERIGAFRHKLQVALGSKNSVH

[4] = test system: Splenocyte; experiment: Immunomodulatory activity in C57BL/6 mouse splenocytes bearing TLR7 receptor assessed as IL12 release at 100 ug/ml after 24 hrs by ELISA; type: functional, cell-based
In short: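 C57BL/6 splenocytes in RPMI 1640 with 10% FBS, penicillin/streptomycin, 2 mM L-glutamine, plated at 5 × 10^6 cells/mL; compounds in PBS added, 37 °C for 24 h. Supernatant IL-12 and IL-6 by ELISA; representative of three independent experiments.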

[5] = test system: PBMC; experiment: Immunomodulatory activity in human PBMC assessed as induction of TNFalpha at 100 ug/ml after 24 hrs; type: functional, cell-based
In short: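 Human PBMCs plated at 5 × 10^6 cells/mL; compounds dissolved in PBS added at various concentrations, 37 °C for 24 h. Supernatant cytokines/chemokines quantified with human Luminex multiplex kit.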

[6] = test system: PBMC; experiment: Immunomodulatory activity in human PBMC assessed as induction of IFN-alpha at 100 ug/ml after 24 hrs

SMILES	fold change (FC) [1]	fold change (FC) [2]	Activity [3]	Activity [4]	Activity [5] [pg/mL]	IFN-alpha [6] [pg/mL]
Nc1ccn([C@@H]2O[C@H](COP(=O)(S)O[C@H]3[C@@H](O)[C@H](n4cnc5c(N)ncnc54)O[C@@H]3COP(=O)(S)O[C@H]3[C@@H](O)[C@H](n4cnc5c(N)ncnc54)O[C@@H]3CO)[C@@H](OP(=O)(S)OC[C@H]3O[C@@H](n4ccc(=O)[nH]c4=O)[C@H](O)[C@@H]3OP(=O)(S)OC[C@H]3O[C@@H](n4ccc5c(=O)[nH]c(N)nc54)[C@H](O)[C@@H]3OP(=O)(S)OC[C@H]3O[C@@H](n4cnc5c(N)ncnc54)[C@H](O)[C@@H]3OP(=O)(S)OC[C@H]3O[C@@H](n4ccc(N)nc4=O)[C@H](O)[C@@H]3OP(=O)(S)OC[C@H]3O[C@@H](n4ccc5c(=O)[nH]c(N)nc54)[C@H](O)[C@@H]3OP(=O)(S)OC[C@H]3O[C@@H](n4ccc(N)nc4=O)[C@H](O)[C@@H]3OP(=O)(S)OC[C@H]3O[C@@H](n4ccc(=O)[nH]c4=O)[C@H](O)[C@@H]3OP(=O)(S)OC[C@H]3O[C@@H](n4ccc5c(=O)[nH]c(N)nc54)[C@H](O)[C@@H]3OP(=O)(S)OCC(O)COP(=O)(S)O[C@H]3[C@@H](O)[C@H](n4ccc5c(=O)[nH]c(N)nc54)O[C@@H]3COP(=O)(S)O[C@H]3[C@@H](O)[C@H](n4ccc(=O)[nH]c4=O)O[C@@H]3COP(=O)(S)O[C@H]3[C@@H](O)[C@H](n4ccc(N)nc4=O)O[C@@H]3COP(=O)(S)O[C@H]3[C@@H](O)[C@H](n4ccc5c(=O)[nH]c(N)nc54)O[C@@H]3COP(=O)(S)O[C@H]3[C@@H](O)[C@H](n4ccc(N)nc4=O)O[C@@H]3COP(=O)(S)O[C@H]3[C@@H](O)[C@H](n4cnc5c(N)ncnc54)O[C@@H]3COP(=O)(S)O[C@H]3[C@@H](O)[C@H](n4ccc5c(=O)[nH]c(N)nc54)O[C@@H]3COP(=O)(S)O[C@H]3[C@@H](O)[C@H](n4ccc(=O)[nH]c4=O)O[C@@H]3COP(=O)(S)O[C@H]3[C@@H](O)[C@H](n4ccc(N)nc4=O)O[C@@H]3COP(=O)(S)O[C@H]3[C@@H](O)[C@H](n4cnc5c(N)ncnc54)O[C@@H]3COP(=O)(S)O[C@H]3[C@@H](O)[C@H](n4cnc5c(N)ncnc54)O[C@@H]3CO)[C@H]2O)c(=O)n1 (some centres not stated)	18.4	0.4	inactive	Active	0	0
Nc1ccn([C@@H]2O[C@H](COP(=O)(S)O[C@H]3[C@@H](O)[C@H](n4cnc5c(N)ncnc54)O[C@@H]3CO)[C@@H](OP(=O)(S)OC[C@H]3O[C@@H](n4ccc5c(=O)[nH]c(N)nc54)[C@H](O)[C@@H]3OP(=O)(S)OC[C@H]3O[C@@H](n4ccc(=O)[nH]c4=O)[C@H](O)[C@@H]3OP(=O)(S)OC[C@H]3O[C@@H](n4ccc5c(=O)[nH]c(N)nc54)[C@H](O)[C@@H]3OP(=O)(S)OC[C@H]3O[C@@H](n4cnc5c(N)nc(N)nc54)[C@H](O)[C@@H]3OP(=O)(S)OC[C@H]3O[C@@H](n4cnc5c(N)ncnc54)[C@H](O)[C@@H]3OP(=O)(S)OC[C@H]3O[C@@H](n4ccc5c(=O)[nH]c(N)nc54)[C@H](O)[C@@H]3OP(=O)(S)OC[C@H]3O[C@@H](n4ccc(N)nc4=O)[C@H](O)[C@@H]3OP(=O)(S)OC[C@H]3O[C@@H](n4ccc(=O)[nH]c4=O)[C@H](O)[C@@H]3OP(=O)(S)OC[C@H]3O[C@@H](n4ccc(=O)[nH]c4=O)[C@H](O)[C@@H]3OP(=O)(S)OCC(O)COP(=O)(S)O[C@H]3[C@@H](O)[C@H](n4ccc(=O)[nH]c4=O)O[C@@H]3COP(=O)(S)O[C@H]3[C@@H](O)[C@H](n4ccc(=O)[nH]c4=O)O[C@@H]3COP(=O)(S)O[C@H]3[C@@H](O)[C@H](n4ccc(N)nc4=O)O[C@@H]3COP(=O)(S)O[C@H]3[C@@H](O)[C@H](n4ccc5c(=O)[nH]c(N)nc54)O[C@@H]3COP(=O)(S)O[C@H]3[C@@H](O)[C@H](n4cnc5c(N)nc(N)nc54)O[C@@H]3COP(=O)(S)O[C@H]3[C@@H](O)[C@H](n4cnc5c(N)nc(N)nc54)O[C@@H]3COP(=O)(S)O[C@H]3[C@@H](O)[C@H](n4ccc5c(=O)[nH]c(N)nc54)O[C@@H]3COP(=O)(S)O[C@H]3[C@@H](O)[C@H](n4ccc(=O)[nH]c4=O)O[C@@H]3COP(=O)(S)O[C@H]3[C@@H](O)[C@H](n4ccc5c(=O)[nH]c(N)nc54)O[C@@H]3COP(=O)(S)O[C@H]3[C@@H](O)[C@H](n4ccc(N)nc4=O)O[C@@H]3COP(=O)(S)O[C@H]3[C@@H](O)[C@H](n4cnc5c(N)ncnc54)O[C@@H]3CO)[C@H]2O)c(=O)n1 (some centres not stated)	26.8	2	inactive	Active	165	123

From ChEMBL document CHEMBL1154352, “Toll-like receptor 7 selective synthetic oligoribonucleotide agonists: synthesis and structure-activity relationship studies” (J Med Chem, 2009)
